The values below come from paper PMC4089878 (Molecular cancer therapeutics, 2013).

pEC50: −log10 of the molar value.

The subject of series [1] is K562 cells. Nature of the series: Apoptosis. The format is cell-based, human. Conditions: 24 hrs (Pimozide 48 hrs).
The subject of series [2] is primary human cord blood CD34+ cells. Nature of the series: Growth of normal cord blood CD34+ cells. The format is cell-based. Conditions: Supplementary figure 5.
For series [3], the system named is ID1 protein in K562 cells. Nature of the series: Western blot of USP1 and ID1 protein levels in K562 cells. The settings on record: for USP1 and ID1 protein levels: Western blot, 24 hrs (Pimozide 48 hrs). The format is cell-based, human. (In general: A western blot detects proteins with antibodies after separation by electrophoresis.)
The subject of series [4] is K562 cells. The series can be described thus: Cytotoxicity / viable cell count in K562 leukemic cells. The format is cell-based, human.
The test system of the next series is K562 xenograft. The series can be described thus: K562 mouse xenograft. The format is in vivo, athymic nude mice. The settings on record: 15 mg/kg daily ip, nude mice. In outline: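 Athymic nude mice aged 6–8 weeks were injected subcutaneously in the flank with 5 × 10^6 K562 cells mixed 1:1 with matrigel. At […] tumor size, mice received 15 mg/kg daily ip in 2% DMSO + 0.3% tartaric acid, or vehicle alone (n=10 per group). Tumor volume was calculated as width² × length/2 and compared by […] t-test.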

Series [5] deals with MOLM14, OCI-AML3, U937 and SK-NO1. The series can be described thus: Cytotoxicity in AML cell lines. Conditions: 24 hrs. The format is cell-based, human.
In the next series the test system is Ub-FANCD2. The series can be described thus: Western blot of Ub-FANCD2, Ub-FANCI, Ub-PCNA levels. The format is cell-based, human. The settings on record: supplementary figure 6.
The subject of series [6] is primary AML bone marrow and peripheral blood cells. The series can be described thus: Cytotoxicity in primary AML patient cells. Conditions: 48-72 hrs. The format is cell-based, human. In outline: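 Fresh bone marrow and peripheral blood were taken from AML patients, and mononuclear cells were harvested. These were cultured in triplicate with test compound or DMSO for 48–72 h, and viability was determined. Data come from 3 patient samples, shown as mean ± SEM.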

In series [7] the test system is K562 cells. The series can be described thus: Benzidine staining differentiation of K562 cells. The format is cell-based, human. Conditions: low dose, 5 days.
The next series concerns U2OS-DRGFP cells. The series can be described thus: DR-GFP homologous recombination reporter. The format is cell-based, human. The settings on record: 24 h treatment. An outline of the steps:
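U2OS-DRGFP cells carry a single chromosomally integrated copy of the HR substrate and were grown in DMEM with 10% FBS. DSBs were induced by I-SceI expression after plasmid transfection. After 24 h, cells were exposed to test compound for 24 h. The percentage of viable GFP-positive cells was measured by FACS and normalized to the solvent vehicle group.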

In another series the test system is native USP1/UAF1 complex. The series can be described thus: HA-Ub-VS competition assay on native USP1 in cell extracts. The format is cell-based, human. The settings on record: K562 cells treated 24 hrs (SJB2-043 1 μM); Ub-Aldehyde 5 μM added to extract. In outline:
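K562 cells were treated with test compound or DMSO for 24 h. Cell extracts were then incubated with 0.5 μM final HA-Ub-vinylsulfone for 45 min at 30 °C. As a control, an aliquot of untreated extract was pretreated with 5 μM ubiquitin-aldehyde before probe addition. Samples were immunoblotted with anti-HA and anti-USP1 antibodies.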

native USP1/UAF1 complex, sequence (O94782 1-671 limits assumed): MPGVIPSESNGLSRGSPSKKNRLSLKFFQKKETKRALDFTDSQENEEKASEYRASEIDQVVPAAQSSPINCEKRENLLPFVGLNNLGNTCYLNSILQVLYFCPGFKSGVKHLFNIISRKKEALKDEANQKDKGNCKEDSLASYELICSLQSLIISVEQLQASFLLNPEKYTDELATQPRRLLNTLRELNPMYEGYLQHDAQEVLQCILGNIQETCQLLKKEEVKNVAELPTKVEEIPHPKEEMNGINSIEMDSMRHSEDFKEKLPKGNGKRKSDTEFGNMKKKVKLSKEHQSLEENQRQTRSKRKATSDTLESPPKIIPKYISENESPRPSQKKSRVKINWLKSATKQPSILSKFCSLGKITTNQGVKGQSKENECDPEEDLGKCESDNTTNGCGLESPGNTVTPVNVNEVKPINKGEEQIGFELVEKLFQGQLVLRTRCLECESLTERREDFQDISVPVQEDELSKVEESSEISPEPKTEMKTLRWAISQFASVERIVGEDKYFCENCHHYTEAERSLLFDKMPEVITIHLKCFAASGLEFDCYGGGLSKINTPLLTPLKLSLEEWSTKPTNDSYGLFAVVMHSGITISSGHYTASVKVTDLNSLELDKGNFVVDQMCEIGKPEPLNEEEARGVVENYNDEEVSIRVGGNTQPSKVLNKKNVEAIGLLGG
native USP1/UAF1 complex, sequence (Q8TAF3 whole entry, further chain): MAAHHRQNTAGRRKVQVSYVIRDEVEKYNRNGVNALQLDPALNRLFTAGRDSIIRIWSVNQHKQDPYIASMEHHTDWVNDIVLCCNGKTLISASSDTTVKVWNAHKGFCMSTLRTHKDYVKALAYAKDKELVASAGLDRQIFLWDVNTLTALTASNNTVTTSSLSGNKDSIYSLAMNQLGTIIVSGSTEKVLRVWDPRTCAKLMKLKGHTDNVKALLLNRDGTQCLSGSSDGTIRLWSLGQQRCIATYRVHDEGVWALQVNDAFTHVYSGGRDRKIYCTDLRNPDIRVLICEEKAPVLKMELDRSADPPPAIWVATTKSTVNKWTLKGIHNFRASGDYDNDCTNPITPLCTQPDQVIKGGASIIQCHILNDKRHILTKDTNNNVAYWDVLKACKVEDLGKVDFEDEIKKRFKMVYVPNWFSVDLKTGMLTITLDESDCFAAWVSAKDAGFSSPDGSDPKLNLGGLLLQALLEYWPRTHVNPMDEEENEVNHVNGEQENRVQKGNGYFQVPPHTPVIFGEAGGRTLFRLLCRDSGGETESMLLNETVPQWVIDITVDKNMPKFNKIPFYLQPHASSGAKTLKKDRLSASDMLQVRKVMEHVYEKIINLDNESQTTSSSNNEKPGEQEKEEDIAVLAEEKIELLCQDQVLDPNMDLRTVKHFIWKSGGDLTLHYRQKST

Turning to `O=c1[nH]c2ccccc2n1C1CCN(CCCC(c2ccc(F)cc2)c2ccc(F)cc2)CC1` [Pimozide, reference compound], in the series with K562 cells [1], the “apoptosis of K562 cells” value is “induction of apoptosis”. Further, the “effect on normal human cord blood CD34+ cells” value in [2] is “tolerated at high micromolar doses”. Also, the “USP1 and ID1 protein levels” value in series [3] is given as “promoted ID1 degradation”. Further, in the series with K562 cells [4] (48 hrs), the “K562 cell growth” value is “dose-dependent inhibition of K562 cell growth”. In addition, in the series on K562 xenograft, the “tumor growth in K562 xenograft” value is “modest inhibition of tumor growth”.

By pEC50 is commonly meant the EC50 on a negative log10 scale, so that one unit is a factor of ten. `O=C1c2ccccc2C(=O)c2oc(-c3ccccc3)nc21` [SJB2-043]: in [5], the “cytotoxicity in AML cell lines” value was “dose-dependent cytotoxicity and concomitant ID1 degradation”. For the same compound, in the series on K562 cells [1], the “apoptosis of K562 cells” value is recorded as “induced apoptosis of K562 cells in a dose-dependent manner”. Besides, the “effect on normal human cord blood CD34+ cells” value in series [2] is listed as “did result in growth inhibition”. The “USP1/ID1 degradation, time course” value in series [3] (2 μM, 18 hrs or 26 hrs) is reported as “complete degradation of USP1/ID1”. For the same compound, the “USP1 and ID1 protein levels” value in [3] is “dose-dependent decrease in USP1 levels and a concomitant degradation of ID1 protein”. Moreover, the “levels of Ub-FANCD2 / Ub-PCNA” value with Ub-FANCD2 is listed as “increased the level of Ub-FANCD2”. For the same compound, the “cytotoxicity on primary AML bone marrow and peripheral blood cells” value in series [6] was “dose-dependent cytotoxicity”. Moreover, the pEC50 in the series with K562 cells [4] (read-out: EC50, decrease in the number of viable K562 cells, 24 hrs, ± 0.08 (95% Confidence Limits)) is around 5.97. Further, the “differentiation of K562 cells” value in the series on K562 cells [7] is reported as “activated differentiation of K562 cells into hemoglobin-expressing erythroid cells”.

For the compound `O=C1c2ccccc2C(=O)c2oc(-c3cccnc3)nc21` [SJB3-019A], the “potency relative to SJB2-043 in promoting ID1 degradation” value in series [3] is recorded as 5 times. Also, the “levels of Ub-FANCD2 / Ub-PCNA” value in the series with Ub-FANCD2 was “increased the levels of Ub-FANCD2 and Ub-PCNA”. Further, in the series on K562 cells [4] (K562 cells), the “potency relative to SJB2-043 in cytoxicity in K562 cells” value was 5 times. Also, in the series on U2OS-DRGFP cells, the “gene conversion / HR activity” value is recorded as “decreased the HR activity”.

In the case of Ub-aldehyde, the “Ub-VS labeling of native USP1” value in the series on native USP1/UAF1 complex is on record as “complete loss of USP1-Ub-VS conjugates”.
